Measured values published in the EternaBench riboswitch data.

Assays:
MS2 coat protein [1] = test: apparent Kd, MS2 coat protein; higher = weaker binding; RNA-MaP array
Outline: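 Binding of fluorescently labeled MS2 coat protein, at 1.5 nM to 3 μM and room temperature, was measured with or without input ligand on designed RNAs transcribed on an Illumina sequencing chip from sequenced DNA templates. Apparent Kd was defined as the median of per-cluster binding-curve fits. No design measured on fewer than 10 clusters was kept.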

MS2 coat protein [2] = test: apparent Kd, MS2 coat protein; higher = weaker binding; RNA-MaP array; FMN 200 µM where present
Outline: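 Designs were transcribed by stalled E. coli RNA polymerase on Illumina sequencing-chip clusters. They were titrated with SNAP-549-labelled MS2 coat protein from 0.7 or 1.5 nM, doubling to 3 µM, without and then with constant ligand. Buffer: 100 mM Tris-HCl pH 7.5, 80 mM KCl, 4 mM MgCl2, BSA, DTT, yeast tRNA, Tween-20. Green signal was normalised to red-channel RNA signal and control-cluster median Fmax. Apparent Kd is the median of filtered per-cluster binding-curve fits.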

[3] = designed as: ON switch for flavin mononucleotide, no ligand
[4] = ligand present: flavin mononucleotide, designed as: ON switch for flavin mononucleotide
[5] = designed as: OFF switch for flavin mononucleotide, no ligand
[6] = ligand present: flavin mononucleotide, designed as: OFF switch for flavin mononucleotide
[7] = designed as: ON switch for theophylline, no ligand
[8] = ligand present: theophylline, designed as: ON switch for theophylline

CUCAUGAGGAAGAAGGAUUAGGUCAGUGCAGUAAUAGGAUAUUCGUAACACAUGAGGAUCACCCAUGUCUACUCCGGAGCGACA
apparent Kd (MS2 coat protein [1]; [3]): 182 nM
apparent Kd (MS2 coat protein [1]; [4]): 81.1 nM

AUCACUGAGCGAGGAUAUUAUUUCAAAUCAACGACGAUCCUACACAUGAGGAUCACCCAUGUUAGUAAGAAGGCGCGCCAGAUG
apparent Kd (MS2 coat protein [1]; [5]): 62.5 nM
apparent Kd (MS2 coat protein [1]; [6]): 93.5 nM

CAGAGACAUGAGGAUCACCCAUGUUGAGAUACCAGCUUGGUAUCGAGCCCUUGGCAGCUCGCCCAUCGUCUAUAUCAGCCUGAGC
apparent Kd (MS2 coat protein [1]; [7]): 16.5 nM
apparent Kd (MS2 coat protein [1]; [8]): 20.2 nM

CCCGGUGAUGUCAAACAUGAGGAUCACCCAUGUCUUCACCAUAGAAGGCGCUUUAUUCUAGCUAGCGAGGAUAUAUGGUUUCAG
apparent Kd (MS2 coat protein [1]; [5]): 39.6 nM
apparent Kd (MS2 coat protein [1]; [6]): 44.6 nM

ACAAGAGUAAAACAUACAUGAGGAUCACCCAUGUUAUCAACAAAGGAUAUCGUUGUGGUAGGGAACGAGAAGGUUGCAAAAUCA
apparent Kd (MS2 coat protein [1]; [3]): 15.4 nM
apparent Kd (MS2 coat protein [1]; [4]): 11.7 nM

CUAACACAUGAGGAUCACCCAUGUUAGGAUAUCAGCUGCAGCGCUCGACUGCAAUUUAUGAGAAGGAACUGUGG
apparent Kd (MS2 coat protein [1]; [5]): 17.5 nM
apparent Kd (MS2 coat protein [1]; [6]): 24.2 nM

GUACAUAUAGAGAAGGGUGAGUAUAUCAGCCUCACAGGAUAUCUGAUGAGUGACAUGAGGAUCACCCAUGUGGUUGUCGGUAGG
apparent Kd (MS2 coat protein [1]; [5]): 214 nM
apparent Kd (MS2 coat protein [1]; [6]): 102 nM

UGUAGCCGCGAGAAGGUAAGCUAAGGAUGUGGUAUCAACGACUACAUGAGGAUCACCCAUGUGCUUAAGGAUAUCGAGGUGGAG
apparent Kd (MS2 coat protein [1]; [3]): 62.5 nM
apparent Kd (MS2 coat protein [1]; [4]): 104 nM

GACGUGUCGCAGAAGGUGGCGAGGAUAGACAUGAGGAUCACCCAUGUGGGACGCGUUAGGUCUGCCAAGGAUAUGCGCAACUCU
apparent Kd (MS2 coat protein [1]; [5]): 54.3 nM
apparent Kd (MS2 coat protein [1]; [6]): 28.7 nM

GUAUGGGCUGUAAGGAUAUCUAAGCCGGUUGUGGCAGAGAAGGUACAUGAGGAUCACCCAUGUGGACUUGGGUC
apparent Kd (MS2 coat protein [1]; [5]): 13.9 nM
apparent Kd (MS2 coat protein [1]; [6]): 15.7 nM

AAGUUGAGCACAAAGGAUAUUUGUAAACAAACAUGAGGAUCACCCAUGUGAACAAUAGUACAUACAAAGAAGGUUGAGAUACAUGU
apparent Kd (MS2 coat protein [1]; [3]): 54.2 nM
apparent Kd (MS2 coat protein [1]; [4]): 25.9 nM

AAUUGGUGACUAGGAUAUUAGGGAUGGCCGUACUAAGAAGGAGUCGUGCUAACAUGAGGAUCACCCAUGUAUUGGAAGCCUUAA
apparent Kd (MS2 coat protein [1]; [5]): 15.5 nM
apparent Kd (MS2 coat protein [1]; [6]): 13.4 nM

GAACGGAGAGAAGGAUAUGGCAUAUUGCCUCACAUGAGGAUCACCCAUGUCAAGACAAAGCGAUCCCAGAAGGUCUCACAACAU
apparent Kd (MS2 coat protein [1]; [3]): 60.1 nM
apparent Kd (MS2 coat protein [1]; [4]): 26.8 nM

UCAGGUCCGAAGAAGGCGAAGCAACAUUACUAUCGAGGAUAUUCUACAUGAGGAUCACCCAUGUCACCAUCGAUGACAGAGAAU
apparent Kd (MS2 coat protein [1]; [5]): 7.65 nM
apparent Kd (MS2 coat protein [1]; [6]): 7.93 nM

UCACGGUCAGGAUAUCCUACCUUAGGGCAACCAUGGUAAACGGAGAAGGGACAUGAGGAUCACCCAUGUACAGC
apparent Kd (MS2 coat protein [1]; [5]): 12.9 nM
apparent Kd (MS2 coat protein [1]; [6]): 26.8 nM

CUAAAACAUGAGGAUCACCCAUGUCAUUUAACUCAAGGAUAUAGAUCUGAGAGCUCAGCGCUAGAAGGUGAUUUUG
apparent Kd (MS2 coat protein [1]; [3]): 55.1 nM
apparent Kd (MS2 coat protein [1]; [4]): 40.3 nM

CCGUCACAUGAGGAUCACCCAUGUGGUGAUACCAGCAGUCGACCCUGCCCUUGGCAGCACAUUAUCAUAAAAGCAAUCAGCAACG
apparent Kd (MS2 coat protein [1]; [7]): 156 nM
apparent Kd (MS2 coat protein [1]; [8]): 149 nM

AUUUUAAACAAGAAGGGCUUACGCAAGCUGAGAGCAGGAUAUUGACAUGAGGAUCACCCAUGUAUUAGACCAUAAGAUCCCAUU
apparent Kd (MS2 coat protein [1]; [5]): 20.5 nM
apparent Kd (MS2 coat protein [1]; [6]): 20.6 nM

UAUCGCGCGGCGGCCGCCACUAAUGGCAGAUCUGUCGACUAACAUGAGGAUCACCCAUGUCUAACUAGGACCGGGCCCAAGUUGU
apparent Kd (MS2 coat protein [1]; designed as: ON switch for tryptophan, no ligand): 47.5 nM
apparent Kd (MS2 coat protein [1]; ligand present: tryptophan, designed as: ON switch for tryptophan): 40.2 nM

CGGGAACAUGAGGAUCACCCAUGUCAGGAUAUACGCGAUGGCAACAGUGAUUGUUUGUGUAGAAGGGACUUACG
apparent Kd (MS2 coat protein [1]; [5]): 33.3 nM
apparent Kd (MS2 coat protein [1]; [6]): 30.2 nM

CCAGGGCGAAACAUGAGGAUCACCCAUGUCCUAGCAACGAUGAGAAGGGUAAACACAAUGUCUUUACAGGAUAUCAACCAUACG
apparent Kd (MS2 coat protein [1]; [3]): 11.2 nM
apparent Kd (MS2 coat protein [1]; [4]): 7.6 nM

GGUGAGUCAGGAUAUUGUGCAUUUGAGACCCACACGGGACACAAGAAGGGACAUGAGGAUCACCCAUGUGCUCA
apparent Kd (MS2 coat protein [1]; [5]): 9.73 nM
apparent Kd (MS2 coat protein [1]; [6]): 12.8 nM

CAGAGCCAAAACAAGGAUAUACAUAACAUUACAUGAGGAUCACCCAUGUUAUAGCUAACCUUGUAGUAGAAGGUGUUUGGCAACAU
apparent Kd (MS2 coat protein [1]; [3]): 7.36 nM
apparent Kd (MS2 coat protein [1]; [4]): 6.39 nM

AAAUAUAAUCAGAAGGGUUGCUAAACAUGAGGAUCACCCAUGUGAUAACGAUACGAGUAAAUCGAACAGGAUAUGAUGCAGGUU
apparent Kd (MS2 coat protein [1]; [3]): 16.5 nM
apparent Kd (MS2 coat protein [1]; [4]): 12 nM

AAACAAAUGCAAGGAUAUCAUAAUACAAACAGGAGAGAAGGUGCAGAGCACAUGAGGAUCACCCAUGUCCUAGGAUAUUCCUAA
apparent Kd (MS2 coat protein [1]; [3]): 121 nM
apparent Kd (MS2 coat protein [1]; [4]): 80.4 nM

GAAAUCAGAGAGAAGGGUUUACAUCCGACAUGAGGAUCACCCAUGUAGUAAAACUACGACAACUAACAGGAUAUCACUGGCACC
apparent Kd (MS2 coat protein [1]; [3]): 208 nM
apparent Kd (MS2 coat protein [1]; [4]): 176 nM

CGAAUCAACCGGCAGGAUAUGAAAACUAAAACAUGAGGAUCACCCAUGUCGGACAAGAACAUGAUACAGAAGGGCCACGUAACAAG
apparent Kd (MS2 coat protein [1]; [3]): 95.5 nM
apparent Kd (MS2 coat protein [1]; [4]): 26.3 nM

GACCGGACAUCCUAGGAUAUUUAUACUGAUACAUGAGGAUCACCCAUGUUUGGAAACAUCGUACGAAAGAAGGAGGAGACCUCUGA
apparent Kd (MS2 coat protein [1]; [3]): 11.7 nM
apparent Kd (MS2 coat protein [1]; [4]): 10.8 nM

GCCUUAGGGGCAGGAUAUUUCGAGGACCUCAACAUGAGGAUCACCCAUGUACCGCAAUCGUCUCUAAAGAAGGGCCUCUUGCUC
apparent Kd (MS2 coat protein [1]; [3]): 53.9 nM
apparent Kd (MS2 coat protein [1]; [4]): 28.5 nM

AUAGCAAAAGUGAGGAUAUUCGACAUAGAACGCAUGAAGAAGGCACAUGAGGAUCACCCAUGUUCUCGUUAGUA
apparent Kd (MS2 coat protein [1]; [5]): 10.6 nM
apparent Kd (MS2 coat protein [1]; [6]): 14.1 nM

UCGGCACAUGAGGAUCACCCAUGUAAGGAUAUACGAAGCUUGCAGUCGCUGUUAUUUGGUAGAAGGUACCCUCG
apparent Kd (MS2 coat protein [1]; [5]): 14.5 nM
apparent Kd (MS2 coat protein [1]; [6]): 12.5 nM

AAGGGUCAACAGAAGGUUGUCGAACAUUGCGCCAAAGGAUAUGUCUACCGUUUAAGCGUUCGUCACAUGAGGAUCACCCAUGUU
apparent Kd (MS2 coat protein [1]; [3]): 26.8 nM
apparent Kd (MS2 coat protein [1]; [4]): 18.3 nM

UUGGACGUCGUAGGAUAUGUAGGAUAUUCCUACAUGAGGAUCACCCAUGUUGACAUGGAAGAAGGACCGAAGGACGAUGUCCAU
apparent Kd (MS2 coat protein [2]; [3]): 148 nM
apparent Kd (MS2 coat protein [2]; [4]): 691 nM

CAGGUAGACUGAGGAUAUACAGACCUAGUCUAUCUAGGUCAAUUAACCACAUGAGGAUCACCCAUGUAGAAGGCAGUCUGCCUG
apparent Kd (MS2 coat protein [2]; [5]): 15.9 nM
apparent Kd (MS2 coat protein [2]; [6]): 21.4 nM

AUAUUUAUUUAGAAGGACAUGAGGAUCACCCAUGUCGCUGGGCGCGGGAAACCGUGCCCGGCCAUGUAGGAUAUAGAUAGAUAU
apparent Kd (MS2 coat protein [2]; [5]): 8.78 nM
apparent Kd (MS2 coat protein [2]; [6]): 9.88 nM

CGUUGAUUUAUUGGAUGAUAUGAUGAGGAUAUCAAUAUUUGUUACAUGAGGAUCACCCAUGUUAAUGAGAAGGCAUAAUUAACG
apparent Kd (MS2 coat protein [2]; [3]): 8.49 nM
apparent Kd (MS2 coat protein [2]; [4]): 7.96 nM

UGUUGUAUUACAGGAUAUCUAGUAUUUUUAUUAAGAGAAGGGUAUUCACAUGAGGAUCACCCAUGUAUAUACGAGGAAGUUGUG
apparent Kd (MS2 coat protein [2]; [3]): 42.4 nM
apparent Kd (MS2 coat protein [2]; [4]): 42.4 nM

AAGAGGUGAGGAUAUCGAAGAAGAAGAAGAAGAAGAAGAAACGAGAAGGCACAUGAGGAUCACCCAUGUAAGAA
apparent Kd (MS2 coat protein [2]; [5]): 22.5 nM
apparent Kd (MS2 coat protein [2]; [6]): 19.9 nM

UUGUGCUUAGAGAAGGUUCAAACUACAUAUUGCGCACAUGAGGAUCACCCAUGUUGGUGAAUAAGAAAGGAUAUUUGACUGUAU
apparent Kd (MS2 coat protein [2]; [5]): 131 nM
apparent Kd (MS2 coat protein [2]; [6]): 98 nM

UUGUGCUUAGAGAAGGUUCAAACUACAUAUUGCGCACAUGAGGAUCACCCAUGUUGGUGAAUAAGAAAGGAUAUUUGACUGUAC
apparent Kd (MS2 coat protein [2]; [5]): 118 nM
apparent Kd (MS2 coat protein [2]; [6]): 85.2 nM

AUGAGCUCGUCAGGAUAUACGUCACUGCGUCAGCAGUGUGGUAAGAUCACAUGAGGAUCACCCAUGUAGAAGGGACGAGCUGAU
apparent Kd (MS2 coat protein [2]; [5]): 14.6 nM
apparent Kd (MS2 coat protein [2]; [6]): 307 nM

CGGGAUAGGAAGGGCGAAAGCCCACAUGAGGAUCACCCAUGUAGAAGGCGGGCCGCAACGCGGCCCGAGGAUAUACACUAUCCA
apparent Kd (MS2 coat protein [2]; [5]): 6.63 nM
apparent Kd (MS2 coat protein [2]; [6]): 12.7 nM

UGUCCAUAGCAGAAGGACAUGAAUAAAUAUGAAAACAUGAGGAUCACCCAUGUAGGAUAUGCUAUGGACUAAGAGCGAAAGCUC
apparent Kd (MS2 coat protein [2]; [5]): 7.68 nM
apparent Kd (MS2 coat protein [2]; [6]): 49.3 nM

GUAAAUCAUGUAGGAUAUGCAUGGCGAAGCUACGCAGAAGGACAUGAGGAUCACCCAUGUUCUAGCGUCUGAGUUCAGAUGCAA
apparent Kd (MS2 coat protein [2]; [5]): 19.3 nM
apparent Kd (MS2 coat protein [2]; [6]): 45.9 nM

CCCAUGUUAGGAUAUCGGCUCCGCCGUUCCACAUGGCGCUCCGAGAAGGAACAUGAGGAUCACCCAUGUAAAGA
apparent Kd (MS2 coat protein [2]; [5]): 39.1 nM
apparent Kd (MS2 coat protein [2]; [6]): 140 nM
